Source: PubChem (The Scripps Research Institute Molecular Screening Center)
Compounds with a hit are over-represented: about 3.3% of the library has one in this group of screens.
HTR1E agonist – 5-HT1E (human) receptor agonism. actives 0.69% (n = 65,000). P28566. CHO 5-HT1E Ga15 NFAT-bla reporter, FRET; 0% DMSO wells, 100% control agonist wells. activation, % at 6 µM. AID 574;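 active means activation above a set limit, the screen-wide mean activation plus 3 SD, cut at about 8.5% in these data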;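 further: 100% = positive control agonist at 1 µM giving full maximal response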
Target sequence (P28566 whole entry, looked up): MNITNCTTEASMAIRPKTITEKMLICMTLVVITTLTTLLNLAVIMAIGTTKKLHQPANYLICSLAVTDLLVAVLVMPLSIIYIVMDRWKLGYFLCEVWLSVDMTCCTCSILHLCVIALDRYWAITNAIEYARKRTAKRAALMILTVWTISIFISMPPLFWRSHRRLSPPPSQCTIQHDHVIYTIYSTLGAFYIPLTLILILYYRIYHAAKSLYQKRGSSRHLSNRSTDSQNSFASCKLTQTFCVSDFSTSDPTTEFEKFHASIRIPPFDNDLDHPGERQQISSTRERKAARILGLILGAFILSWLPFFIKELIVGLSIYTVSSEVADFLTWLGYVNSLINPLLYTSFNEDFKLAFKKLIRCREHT
5HT1E antag – 5-HT1E (human) receptor antagonism; AID 571; P28566; inhibition, % at 6 µM; CHO 5-HT1E Ga15 NFAT-bla reporter, FRET, antagonist; actives 0.99% (n = 65,000);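 active means inhibition above a set limit, the mean inhibition across every tested compound plus 3 SD, cut at about 29% in these data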;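 further: signal is the 460 over 535 nm emission ratio of beta-lactamase substrate; 0% = agonist plus DMSO wells and 100% = wells without agonist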
5HT1a ag – 5-HT1a (human) receptor agonism | activation, % at 10 µM | actives 0.56% (n = 65,000) | CHO 5-HT1a Ga15 NFAT-bla reporter, FRET ratio; 0% basal, 100% maximal reference agonist;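 active means activation above the screen-wide mean activation plus 3 SD, cut at about 19% in these data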;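 further: 0% = DMSO wells and 100% = 5-CT at EC100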
HEK293 NFkB inh – inhibitors of the PMA/ionomycin-induced NF-kB reporter in HEK293 cells; HEK-293 NF-kB luciferase reporter, luminescence; inhibition, % at 3 µM; actives 0.21% (n = 62,000);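 active means inhibition above the mean of all tested compounds plus 3 SD, cut at about 40% in these data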;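 further: 0% = stimulated DMSO wells and 100% = 10 µM reference inhibitor 5653914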
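System: NF-kB luciferase reporter HEK-293 cells | Replication: Single test | Control set: DMSO vs reference inhibitor | Evaluation: % inhibition | Schedule: 1 h pretreatment, 16 h stimulation, 37 °C | Probe or stimulus: PMA with ionomycin | Compound dosing: One dose, 3 µM | Detection: Luciferase luminescence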
5HT1a antag – blocks the human serotonin 5-HT1a receptor; P08908; CHO 5-HT1a Ga15 NFAT-bla reporter, antagonist mode; inhibition, % at 10 µM; actives 0.68% (n = 62,000);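 active means inhibition above the mean of all tested compounds plus 3 SD, cut at about 43% in these data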;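 further: receptor stimulated by 5-CT agonist at 100 nM near EC80; beta-lactamase reporter measured by ratiometric fluorescence of a cleavable substrate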
Jurkat viability – reduces viability or proliferation of Jurkat cells; Jurkat E6.1 viability, ATP luminescence, 48 h; inhibition, % at 4 µM; actives 1.2% (n = 56,000);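 active means inhibition above the mean inhibition of all tested compounds plus 3 SD, cut at about 28% in these data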
Numbers without * were called inactive; · = no result given.

SMILES | HTR1E agonist | 5HT1E antag | 5HT1a ag | HEK293 NFkB inh | 5HT1a antag | Jurkat viability
O=C(CCN1CCCCC1)c1ccc2c(c1)OCCO2 | 0 | 23 | -4 | 4 | 17 | -1
CC(=O)c1ccccc1Oc1nc(CN2CCOCC2)nc2scc(-c3cccs3)c12 | 0 | 5 | -2 | -3 | 33 | 6
CCn1nnc(-c2ccccc2NC(=O)C(F)(F)F)n1 | 1 | 3 | 1 | 9 | -1 | -4
CCN1CCN(c2ncc(C(=O)Nc3ccccc3C(=O)OC)c3ccccc23)CC1 | 17* | 6 | 1 | 19 | 0 | 1
CC1=C(C(=O)OC2CCCCCCC2)C(c2ccc(O)cc2)NC(=O)N1 (stereo not drawn) | 0 | 29* | -3 | 22 | 26 | 11
CC1(C)CC(=O)C(C=Nc2ccc3cn[nH]c3c2)=C(O)C1 | 0 | 40* | -3 | 6 | 36 | -7
Cc1onc(-c2ccccc2)c1C(=O)Nc1sc2c(c1C(N)=O)CCC2 | 0 | -4 | 4 | 14 | -12 | ·
Cc1nn(-c2ccccc2)c(Cl)c1C1C(C#N)=C(N)Oc2n[nH]c(C)c21 (stereo not drawn) | 0 | 10 | 2 | 44* | 11 | -2
Cc1cc(-c2nnc(-c3cc4ccccc4oc3=O)o2)c(C)n1-c1ccccc1 | -1 | 1 | 9 | 17 | 6 | ·
O=C(Nc1ccccc1C(F)(F)F)N1CCCCCC1 | 0 | 5 | -2 | 20 | -3 | 9
Cc1ccc(-c2nc(Nc3ccccc3)n[nH]2)cc1 | -1 | -2 | -2 | -70 | 3 | -7
Cc1cc(NC(=O)C2CCC2)n(-c2ccccn2)n1 | 2 | 36* | 2 | 6 | 2 | ·
COc1ccc(-c2nc3cc(NC(=O)Cc4ccc(OC)c(OC)c4)ccc3o2)cc1 | 0 | 7 | 6 | 8 | 10 | 73*
COc1ccc(N2C(=O)CC(Sc3nnc(-c4ccccc4)o3)C2=O)cc1 (stereo not drawn) | 0 | -5 | -3 | 6 | 47* | -1
Cc1ccc(Cl)cc1N1CCN(C(=O)CCC(=O)O)CC1 | 14* | 1 | -1 | 11 | 6 | ·
CC(C)(C)OC(=O)N[C@@H](Cc1ccccc1)c1nnc(S(=O)(=O)Cc2ccccc2)o1 | 1 | 55* | -3 | 5 | 78* | 10
COc1cc(NS(=O)(=O)c2ccc(C)cc2C)cc(OC)c1OC | 0 | 8 | -2 | 32 | -1 | 39*
COC(=O)c1ccc(CSc2nc(C)nc3sc(C)c(C)c23)o1 | -1 | 33* | -4 | 9 | 50* | 1
O=C(Nc1ccc2c(c1)OCO2)OCc1ccccc1 | -1 | 0 | -1 | -39 | -2 | 0
CCCCOc1ccc(N2C(=O)CC(N(O)c3ccccc3)C2=O)cc1 (stereo not drawn) | 1 | 34* | 0 | 6 | 9 | 9
O=C(Nc1ccc(N2CCOCC2)c(F)c1)c1ccncc1 | -1 | 6 | -2 | 8 | 10 | 14
COc1ccc(N2CCN(c3oc(COc4ccc(Cl)cc4Cl)nc3C#N)CC2)cc1 | 0 | -1 | -1 | 22 | 59* | -6
Fc1ccccc1N1CCN(c2nc3ccccc3n3nnnc23)CC1 | -1 | -2 | -2 | 17 | -2 | -1
O=C(O)CCC(=O)N1CCN(c2cccc(Cl)c2)CC1 | 21* | 4 | 0 | -2 | 13 | 2
CN1CCN(S(=O)(=O)c2ccc(NC(=O)c3csc4ccccc34)cc2)CC1 | 0 | 35* | -2 | 6 | 15 | 5
SMILES | HTR1E agonist | 5HT1E antag | 5HT1a ag | HEK293 NFkB inh | 5HT1a antag | Jurkat viability
COc1ccc(Cn2nnnc2C(c2ccc(N(C)C)cc2)N2CCC(C)CC2)cc1 (stereo not drawn) | 1 | 10 | 3 | 20 | 44* | -5
CCOC(=O)c1ccc(NC(=O)Nc2ccc3c4c(cccc24)C(=O)N3CC)cc1 | 0 | 30* | -3 | 14 | 1 | 10
CS(=O)(=O)Nc1ccc(S(=O)(=O)Nc2nccs2)cc1 | 10* | 6 | -3 | -7 | 3 | -8
O=C(c1ccco1)N1CCN(C(=O)C2CCCN(S(=O)(=O)Cc3ccccc3)C2)CC1 (stereo not drawn) | -1 | 7 | 70* | 10 | 11 | ·
COC(=O)c1cc(-c2c(C)oc3cc(O)ccc3c2=O)c(C)o1 | 0 | 1 | 51* | 8 | 0 | -7
COc1ccc(CC(=O)OCC(=O)NC(=O)NC2CCCCC2)cc1 | 0 | -1 | -3 | -11 | -6 | -4
